Laboratory results reported in ChEMBL document CHEMBL1124233, “Clofazimine analogues active against a clofazimine-resistant organism” (J Med Chem, 1988).

Experiments:
Format in all cases: functional, organism-based
[1] = tested on: Mycolicibacterium smegmatis; assay: 100% inhibition of growth of clofazimine resistant Mycobacterium smegmatis 607 strain in vitro
In short: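 Strain: 20× step-up clofazimine-resistant mutant of M. smegmatis ATCC607. 10^5 viable cells inoculated into modified Kirchner's medium with 0.5% Tween 80. Drugs were added in DMSO (2% final in all tubes). Roller tubes were incubated at 37 °C for 72 h. Growth was read as optical transmission in a spectrophotometer.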

[2] = tested on: Mycolicibacterium smegmatis; assay: Concentration for 100% inhibition of growth of dapsone sensitive Mycobacterium smegmatis 607 strain in vitro
In short: (§1)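 M. smegmatis ATCC607-derived strains (one of three used, including a dapsone-sensitive one) were grown in modified Kirchner's medium with 0.5% Tween 80, inoculated with 10^5 viable cells. Drugs were added in DMSO (2% final). Roller tubes were incubated at 37 °C for 72 h. Growth was read as spectrophotometric transmission.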

[3] = tested on: Mycolicibacterium smegmatis; assay: 100% inhibition of growth of rifampicin resistant Mycobacterium smegmatis 607 strain in vitro; in short: as §1

Structure (SMILES)	Concentration [1] [µg/mL]	Concentration [2] [µg/mL]	Concentration [3] [µg/mL]
CCOc1ccc(Nc2cc3nc4ccccc4n(-c4ccc(OCC)cc4)c-3c/c2=N\CCO)cc1	20	5	10
CC(C)CC/N=c1\cc2n(-c3ccccc3)c3ccccc3nc-2cc1Nc1ccccc1	20	2	2
OCCC/N=c1\cc2n(-c3ccc(Cl)cc3)c3ccccc3nc-2cc1Nc1ccc(Cl)cc1	10	2	2
OCC/N=c1\cc2n(-c3ccc(Cl)cc3)c3ccccc3nc-2cc1Nc1ccc(Cl)cc1	20	2	2
CC1CCCCN1CCC/N=c1\cc2n(-c3ccccc3)c3ccccc3nc-2cc1Nc1ccccc1 (centres undefined)	2	0.3	0.3
CCCC/N=c1\cc2n(-c3ccc(Cl)cc3)c3ccccc3nc-2cc1Nc1ccc(Cl)cc1	100	3	3
CCOc1ccc(Nc2cc3nc4ccccc4n(-c4ccc(OCC)cc4)c-3c/c2=N\CCN(CC)CC)cc1	5	1	1
Clc1ccc(Nc2cc3nc4ccccc4n(-c4ccc(Cl)cc4)c-3c/c2=N\CCN2CCNCC2)cc1	0.8	0.2	0.2
CCN(CC)CC/N=c1\cc2n(-c3ccc(Cl)cc3)c3ccccc3nc-2cc1Nc1ccc(Cl)cc1	12	0.6	0.6
CCN(CC)CCCC(C)/N=c1\cc2n(-c3ccc(Cl)cc3)c3ccccc3nc-2cc1Nc1ccc(Cl)cc1 (centres undefined)	2	0.2	0.2
O=C1CCCN1CC/N=c1\cc2n(-c3ccc(Cl)cc3)c3ccccc3nc-2cc1Nc1ccc(Cl)cc1	20	1	1.6
Clc1ccc2c(c1)nc1cc(Nc3ccccc3)/c(=N/CCN3CCOCC3)cc-1n2-c1ccccc1	50	1	1.5
CC(C)/N=c1\cc2n(-c3ccccc3)c3ccccc3nc-2cc1Nc1ccccc1	100	2	3
CCCC/N=c1\cc2n(-c3ccccc3)c3ccc(Cl)cc3nc-2cc1Nc1ccccc1	100	2	3
CC(C)/N=c1\cc2n(-c3ccc(Cl)cc3)c3ccccc3nc-2cc1Nc1ccc(Cl)cc1	30	1.5	0.5
c1ccc(Nc2cc3nc4ccccc4n(-c4ccccc4)c-3c/c2=N\CCCN2CCCC2)cc1	0.6	0.2	0.2
CCN(CC)CCC/N=c1\cc2n(-c3ccc(Cl)cc3)c3ccccc3nc-2cc1Nc1ccc(Cl)cc1	1	0.2	0.2
N=c1cc2n(-c3ccccc3)c3ccccc3nc-2cc1Nc1ccccc1	12	3	8
CC(C)NCCC/N=c1\cc2n(-c3ccc(Cl)cc3)c3ccccc3nc-2cc1Nc1ccc(Cl)cc1	2	0.3	0.2
CC(C/N=c1\cc2n(-c3ccc(Cl)cc3)c3ccccc3nc-2cc1Nc1ccc(Cl)cc1)N(C)C (centres undefined)	16	1.2	6
CCN(CC)CC/N=c1\cc2n(-c3ccc(C)cc3)c3ccccc3nc-2cc1Nc1ccc(C)cc1	3	0.5	0.5
Clc1ccc(Nc2cc3nc4ccccc4n(-c4ccc(Cl)cc4)c-3c/c2=N\CCN2CCCC2)cc1	10	0.5	0.5
CCN(CC)CC/N=c1\cc2n(-c3ccccc3)c3ccccc3nc-2cc1Nc1ccccc1	6	0.6	0.8
